Tested on: HEp-2 RSV Long CPE inhibition, luminescence viability
Assay: RSV-infected HEp-2 viability protection – cell-based, RSV Long, synthesized compounds, set 9, dose response (AID 504823)
How it was run: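 Material – RSV Long-infected HEp-2 cells · Probe or stimulus – RSV Long, MOI 0.45 · Compound dosing – 0.5% DMSO final · Times – 6 days, 37 °C · Measured by – luminescent CPE readout · Evaluation – % CPE inhibition scaled to cell-only and virus-only wells, IC50 by 4-parameter fit · Benchmarks – cell-only and virus control wells · Repeats – triplicate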

SMILES | IC50 [nM]
COCCCNC(=O)c1ccc(Cn2c(=O)c3ccccc3n(Cc3ccc(C)c(C(F)(F)F)c3)c2=O)cc1 | < 1200
COCCCNC(=O)c1ccc(Cn2c(=O)c3ccccc3n(Cc3ccc(Cl)cc3)c2=O)cc1 | < 1200
COCCCNC(=O)c1ccc(Cn2c(=O)c3ccccc3n(Cc3ccc([N+](=O)[O-])cc3)c2=O)cc1 | < 1200
COCCCNC(=O)c1ccc(Cn2c(=O)c3ccccc3n(Cc3ccc(OC)cc3)c2=O)cc1 | 2400
COCCCNC(=O)c1ccc(Cn2c(=O)c3ccccc3n(Cc3ccc(Br)cc3)c2=O)cc1 | < 1200
COCCCNC(=O)c1ccc(Cn2c(=O)c3ccccc3n(Cc3ccc(C(F)(F)F)cc3)c2=O)cc1 | < 1200
Cc1ccc(C)c(NC(=O)[C@@H]2CCCN2S(=O)(=O)c2cccc3cccnc23)c1 | 3200
COc1ccccc1CNC(=O)C1CCN(S(=O)(=O)c2cccc3nonc23)CC1 | 2900
COCCCNC(=O)c1ccc(Cn2c(=O)c3ccccc3n(Cc3ccc4nonc4c3)c2=O)cc1 | 5600
